Measurements as given in ChEMBL document CHEMBL2157972, “Selenophene-containing inhibitors of type IIA bacterial topoisomerases” (J Med Chem, 2011).
≈ marks a conversion by molar mass, not a printed value.

Legend:
Staphylococcus aureus [1] = assay: Antimicrobial activity against fluoroquinolone sensitive Staphylococcus aureus; format: functional
Outline: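 Standard susceptibility testing. The read-out is the minimum inhibitory concentration, reported in μg/mL.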

[2] = molecular target: T1, Voltage-gated inwardly rectifying potassium channel KCNH2 (Homo sapiens, UniProt Q12809)
Staphylococcus aureus [3] = assay: Antimicrobial activity against fluoroquinolone resistant Staphylococcus aureus; format: functional
Outline: (§1)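 Read-out is the minimum inhibitory concentration (MIC), reported in μg/mL, from standard antimicrobial susceptibility testing.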

Staphylococcus aureus [4] = assay: Antibacterial activity against methicillin-resistant Staphylococcus aureus ATCC 700699; format: functional; outline: as §1
[5] = Cytotoxicity against human Hep2 cell line after 72 hrs; format: cell-based; settings: HEp-2 cells
Outline: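 Human laryngeal epidermoid carcinoma Hep2 cells were exposed for 72 h.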

Staphylococcus aureus [6] = assay: Antibacterial activity against methicillin-sensitive Staphylococcus aureus ATCC 29213; format: functional; outline: as §1
[7] = Cytotoxicity against […] CHO cell line after 72 hrs; format: cell-based, Cricetulus griseus; settings: chinese hamster, CHO cells
Staphylococcus aureus [8] = assay: Antibacterial activity against fluoroquinolone resistant Staphylococcus aureus 1-FQR2M BK2384 expressing GyrA Ser84Leu mutant and GrlA Ser80Phe mutant; format: functional; outline: as §1
[9] = Cytotoxicity against human HepG2 cell line after 72 hrs; format: cell-based; settings: HepG2 cells
[10] = Inhibition of Staphylococcus aureus topoisomerase 4 by decatenation assay
Outline: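 Enzyme activity was measured by topoisomerase IV decatenation using S. aureus enzyme. Inhibition is reported as a concentration in μM.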

[11] = Cytotoxicity against human HeLa cell line after 72 hrs; format: cell-based; settings: HeLa cells
Staphylococcus aureus [12] = assay: Antibacterial activity against fluoroquinolone resistant Staphylococcus aureus 5-FQR4M BSA678 expressing GyrA Ser84Leu and Ser85Pro mutant and GrlA Ser80Phe and Glu84Lys mutant; format: functional; outline: as §1
Staphylococcus aureus [13] = assay: Antibacterial activity against fluoroquinolone resistant Staphylococcus aureus 2-FQR2M NY2746 expressing GyrA Ser84Leu mutant and GrlA Ser80Phe mutant; format: functional; outline: as §1
DNA gyrase = DNA gyrase (Staphylococcus aureus, UniProt P0A0K8+P20831); assay: Inhibition of Staphylococcus aureus DNA gyrase by supercoiling assay; format: protein-complex assay
Staphylococcus aureus [14] = assay: Antibacterial activity against fluoroquinolone resistant Staphylococcus aureus 4-FQR3M BSA643 expressing GyrA Ser84Leu mutant and GrlA Ser80Tyr and Glu84Gly mutant; format: functional; outline: as §1
Staphylococcus aureus [15] = assay: Antibacterial activity against fluoroquinolone resistant Staphylococcus aureus 3-FQR3M ATCC 700699 expressing GyrA Ser84Leu mutant and Glu409Lys mutant and GrlA Ser80Phe mutant; format: functional; outline: as §1
hERG (KCNH2) = hERG (KCNH2) (Homo sapiens, UniProt Q12809); assay: Inhibition of human ERG expressed in mammalian cells at 10 uM by patch clamp method; format: cell-based; settings: mammalian cells that express hERG
[16] = molecular target: T1, Voltage-gated inwardly rectifying potassium channel KCNH2; assay: Inhibition of human ERG expressed in mammalian cells by patch clamp method; format: cell-based

SMILES	MIC (Staphylococcus aureus [4]) [µg/mL]	CC50 at 72 h [5] [µM]	MIC (Staphylococcus aureus [6]) [µg/mL]	MIC (Staphylococcus aureus [8]) [µg/mL]	IC50 [10] [µM]	MIC (Staphylococcus aureus [12]) [µg/mL]	MIC (Staphylococcus aureus [13]) [µg/mL]	IC50 (DNA gyrase) [µM]	MIC (Staphylococcus aureus [14]) [µg/mL]	MIC (Staphylococcus aureus [15]) [µg/mL]	also measured
COc1ccc2ncc(F)c([C@@H](O)CC[C@@H]3CCN(CCSc4cccs4)C[C@@H]3C(=O)O)c2c1											MIC90 (Staphylococcus aureus [1]): 1 µg/mL (≈ 1.98 µM); IC50 [2]: 124 µM; MIC90 (Staphylococcus aureus [3]): 0.5 µg/mL (≈ 0.991 µM)
COC(=O)[C@H]1CN(CCSc2ccco2)CC[C@H]1CCC(=O)c1ccnc2ccc(OC)cc12	> 32										
COC(=O)[C@H]1CN(CCSc2cccs2)CC[C@H]1CCC(=O)c1ccnc2ccc(OC)cc12	> 32										
COC(=O)[C@H]1CN(CCSc2sccc2P(=O)(OC(C)C)OC(C)C)CC[C@H]1CCC(=O)c1ccnc2ccc(OC)cc12	> 32										
COC(=O)[C@H]1CN(CCSc2ccc[se]2)CC[C@H]1CCC(=O)c1ccnc2ccc(OC)cc12	> 32										
COC(=O)[C@H]1CN(CCS(=O)(=O)c2ccc[se]2)CC[C@H]1CCC(=O)c1ccnc2ccc(OC)cc12	> 32										
COC(=O)[C@H]1CN(CCSc2ccc(C(F)F)[se]2)CC[C@H]1CCC(=O)c1ccnc2ccc(OC)cc12	> 32										
COC(=O)[C@H]1CN(CCSc2ccc(C#N)[se]2)CC[C@H]1CCC(=O)c1ccnc2ccc(OC)cc12	> 32										
COC(=O)[C@H]1CN(CCC(=O)N2CCCCC2)CC[C@H]1CCC(=O)c1ccnc2ccc(OC)cc12	> 32										
COc1ccc2nccc([C@H](O)CC[C@@H]3CCN(CCSc4ccc[se]4)C[C@@H]3C(=O)O)c2c1 (mixture of isomers)	0.5	> 100	0.5	1	69	2	1	0.7	1	0.5	CC50 at 72 h [7]: > 100 µM; CC50 at 72 h [9]: > 100 µM; CC50 at 72 h [11]: > 100 µM
COc1ccc2nccc([C@@H](O)CC[C@@H]3CCN(CCSc4ccc[se]4)C[C@@H]3C(=O)O)c2c1 (mixture of isomers)	0.25	> 100	0.25	0.25	64	1	0.5	0.4	0.5	0.25	CC50 at 72 h [7]: > 100 µM; CC50 at 72 h [9]: > 100 µM; CC50 at 72 h [11]: > 100 µM
COc1ccc2nccc([C@H](O)CC[C@@H]3CCN(CCS(=O)(=O)c4ccc[se]4)C[C@@H]3C(=O)O)c2c1 (mixture of isomers)	> 64	> 100	> 64								
COc1ccc2nccc([C@@H](O)CC[C@@H]3CCN(CCS(=O)(=O)c4ccc[se]4)C[C@@H]3C(=O)O)c2c1 (mixture of isomers)	> 64	> 100	> 64					> 100			
COc1ccc2nccc([C@@H](O)CC[C@@H]3CCN(CCSc4ccc(C(F)F)[se]4)C[C@@H]3C(=O)O)c2c1 (mixture of isomers)	16	39	32					21.2			
COc1ccc2nccc([C@H](O)CC[C@@H]3CCN(CCSc4ccc(C=O)[se]4)C[C@@H]3C(=O)O)c2c1 (mixture of isomers)	16	> 100	16					8.9			
COc1ccc2nccc([C@H](O)CC[C@@H]3CCN(CCSc4ccc(C#N)[se]4)C[C@@H]3C(=O)O)c2c1 (mixture of isomers)	> 64	65	> 64								
COc1ccc2nccc([C@@H](O)CC[C@@H]3CCN(CCSc4ccc(C#N)[se]4)C[C@@H]3C(=O)O)c2c1 (mixture of isomers)	32	48	32					36.6			
COc1ccc2nccc(C(O)CC[C@@H]3CCN(CCSc4ccc(C(=O)O)[se]4)C[C@@H]3C(=O)O)c2c1 (mixture of isomers)	> 64	> 100	> 64					> 100			
COc1ccc2nccc(C(O)CC[C@@H]3CCN(CCC(=O)N4CCCCC4)C[C@@H]3C(=O)O)c2c1 (mixture of isomers)	32	> 100	32					10.6			
COc1ccc2nccc([C@H](O)CC[C@@H]3CCN(CCSc4ccco4)C[C@@H]3C(=O)O)c2c1 (mixture of isomers)	4	> 100	4	8	> 100	32	8	10.2	16	4	inhibition at 10 µM (hERG (KCNH2)): 14%; CC50 at 72 h [7]: > 100 µM; CC50 at 72 h [9]: > 100 µM; CC50 at 72 h [11]: > 100 µM
COc1ccc2nccc([C@@H](O)CC[C@@H]3CCN(CCSc4ccco4)C[C@@H]3C(=O)O)c2c1 (mixture of isomers)	2	> 100	2	4	> 100	8	2	4.7	4	2	inhibition at 10 µM (hERG (KCNH2)): 27%; IC50 [16]: < 30 µM; CC50 at 72 h [7]: > 100 µM; CC50 at 72 h [9]: > 100 µM; CC50 at 72 h [11]: > 100 µM
COc1ccc2nccc([C@H](O)CC[C@@H]3CCN(CCSc4cccs4)C[C@@H]3C(=O)O)c2c1 (mixture of isomers)	0.5	> 100	1	1	23	4	1	3.3	1	0.5	CC50 at 72 h [7]: > 100 µM; CC50 at 72 h [9]: > 100 µM; CC50 at 72 h [11]: > 100 µM
COc1ccc2nccc([C@@H](O)CC[C@@H]3CCN(CCSc4cccs4)C[C@@H]3C(=O)O)c2c1 (mixture of isomers)	0.13	> 100	0.25	0.25	45	0.5	0.25	1.4	0.25	0.13	MIC90 (Staphylococcus aureus [1]): 1 µg/mL; CC50 at 72 h [7]: > 100 µM; CC50 at 72 h [9]: > 100 µM; CC50 at 72 h [11]: > 100 µM; MIC90 (Staphylococcus aureus [3]): 0.5 µg/mL
COc1ccc2nccc([C@H](O)CC[C@@H]3CCN(CCSc4sccc4P(=O)(OC(C)C)OC(C)C)C[C@@H]3C(=O)O)c2c1 (mixture of isomers)	> 64	34	> 64								
COc1ccc2nccc([C@@H](O)CC[C@@H]3CCN(CCSc4sccc4P(=O)(OC(C)C)OC(C)C)C[C@@H]3C(=O)O)c2c1 (mixture of isomers)	> 64	> 98	> 64					> 100			
COc1ccc2nccc([C@H](O)CC[C@@H]3CCN(CCSc4sccc4P(=O)(O)O)C[C@@H]3C(=O)O)c2c1 (mixture of isomers)	> 64	> 100	> 64					> 100			
COc1ccc2nccc([C@@H](O)CC[C@@H]3CCN(CCSc4sccc4P(=O)(O)O)C[C@@H]3C(=O)O)c2c1 (mixture of isomers)	> 64	> 94	> 64								
O=C(O)c1cn(C2CC2)c2cc(N3CCNCC3)c(F)cc2c1=O [CIPROFLOXACIN]	64 (≈ 193 µM)	> 100	0.25 (≈ 0.754 µM)	64 (≈ 193 µM)	3	128 (≈ 386 µM)	256 (≈ 773 µM)		256 (≈ 773 µM)	64 (≈ 193 µM)	
CO/N=C1\CN(c2nc3c(cc2F)c(=O)c(C(=O)O)cn3C2CC2)CC1CN (centres undefined) [GEMIFLOXACIN]	4 (≈ 10.3 µM)		0.03 (≈ 0.077 µM)	1 (≈ 2.57 µM)	0.4	64 (≈ 164 µM)	32 (≈ 82.2 µM)		32 (≈ 82.2 µM)	4 (≈ 10.3 µM)	
COc1c(N2C[C@@H]3CCCN[C@@H]3C2)c(F)cc2c(=O)c(C(=O)O)cn(C3CC3)c12 [MOXIFLOXACIN]	4 (≈ 9.96 µM)	> 100	0.06 (≈ 0.149 µM)	1 (≈ 2.49 µM)	1	> 64	8 (≈ 19.9 µM)		16 (≈ 39.9 µM)	4 (≈ 9.96 µM)	
